In PMC6333999 (Cancer Research and Treatment : Official Journal of Korean …, 2018):

Experiments:
[1] = tested on: p38α; conditions: background statement, no reference given; cited from earlier work
[2] = tested on: p38δ; assay: Percentage inhibition assay by ELISA; type: biochemical
Outline: (§1)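 Added to ATF-2-coated plates, 1 h at 37°C. Anti-phospho-ATF-2 1:400, then AP anti-rabbit IgG 1:4,000, each 1 h at 37°C. pNPP (pH 8.1) 90 min, NaOH stop, A405. Enzyme without peptide taken as 100% activity for % inhibition.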

[3] = tested on: p38α; assay: SPR binding of peptide with p38α; conditions: BIAcore 3000, p38α on Ni-NTA chip, peptide in HBS-EP buffer
Outline: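 Pure p38α protein captured on an Ni-NTA chip. Test peptide in HBS-EP buffer injected at 0.23, 0.46 and 0.77 mM. Sensorgrams recorded, and association (KA) and dissociation (KD) constants fitted from them.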

[4] = tested on: p38α; assay: Percentage inhibition assay by ELISA; type: biochemical; conditions: ATF-2 substrate, same experiment as p38δ
Outline: as §1

[5] = target: T1, recombinant GST-tag p38δ protein (UniProt O15264); assay: SPR
T1 sequence: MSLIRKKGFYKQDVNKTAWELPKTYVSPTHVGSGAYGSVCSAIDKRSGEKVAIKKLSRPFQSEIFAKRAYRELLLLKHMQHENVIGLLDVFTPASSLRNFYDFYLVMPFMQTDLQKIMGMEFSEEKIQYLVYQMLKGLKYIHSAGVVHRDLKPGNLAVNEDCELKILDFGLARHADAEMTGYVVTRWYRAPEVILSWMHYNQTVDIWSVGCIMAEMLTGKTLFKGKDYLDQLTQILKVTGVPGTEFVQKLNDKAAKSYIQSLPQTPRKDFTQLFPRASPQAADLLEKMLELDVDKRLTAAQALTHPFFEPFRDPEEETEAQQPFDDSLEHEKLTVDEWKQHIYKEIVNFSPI

Molecule: C[S+]([O-])c1ccc(-c2nc(-c3ccncc3)c(-c3ccc(F)cc3)[nH]2)cc1 (stereo not drawn) [SB203580]
- specificity for p38α [1]: very specific p38α inhibitor

Molecule: WFYH
- percentage inhibition of p38δ ([2]; 75 μM peptide, ELISA, ATF-2 substrate, 100 μM ATP, pH 7.5, 37°C, 1 hour, 405 nm): 77%
- phosphorylation of ATF-2 by p38δ ([2]; kinetic assays, pure p38δ protein incubated with peptide): reduction in phosphorylation of ATF-2
- binding to p38α [3]: no binding was observed
- inhibition of p38α [4]: no inhibition

B1: WFYH tetrapeptide (peptide)
peptide: WFYH
- Kd [5]: 0.704 nM
